Measurements as given in ChEMBL document CHEMBL3525985, “Regiospecificity and stereospecificity of human UDP-glucuronosyltransferases in the glucuronidation of estriol, 16-epiestriol, 17-epiestriol, and 13-epiestradiol” (Drug Metab Dispos, 2013).

Legend:
Format in all cases: ADME
[1] = molecular target: T1, UDP-glucuronosyltransferase 1A1 (Homo sapiens, UniProt P22309); assay: Drug metabolism assessed as recombinant human C-terminal His-tagged UGT1A1-mediated estradiol-3-glucuronide formation at 200 uM after 15 to 60 mins by HPLC analysis in presence of UDPGA; settings: recombinant enzyme
T1 sequence (P22309 whole entry): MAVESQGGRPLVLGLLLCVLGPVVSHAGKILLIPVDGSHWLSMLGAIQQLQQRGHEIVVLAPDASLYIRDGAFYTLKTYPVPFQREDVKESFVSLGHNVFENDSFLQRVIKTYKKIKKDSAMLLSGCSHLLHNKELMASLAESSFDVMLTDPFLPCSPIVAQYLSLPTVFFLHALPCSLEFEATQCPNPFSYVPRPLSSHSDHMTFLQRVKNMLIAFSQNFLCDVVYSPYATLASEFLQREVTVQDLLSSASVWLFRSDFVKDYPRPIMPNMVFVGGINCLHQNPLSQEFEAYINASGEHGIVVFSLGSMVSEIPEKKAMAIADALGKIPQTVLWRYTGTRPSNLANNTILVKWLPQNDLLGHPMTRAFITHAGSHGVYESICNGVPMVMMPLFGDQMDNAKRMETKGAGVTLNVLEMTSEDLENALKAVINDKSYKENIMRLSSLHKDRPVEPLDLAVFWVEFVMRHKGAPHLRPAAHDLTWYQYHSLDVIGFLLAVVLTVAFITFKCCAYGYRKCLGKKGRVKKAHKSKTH
Summary of the method: (§1)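 Screening at a single substrate concentration of 200 μM, in triplicate. The reaction used 5 or 50 µg of UGT-enriched insect cell membranes in 50 mM phosphate pH 7.4 with 10 mM MgCl₂ and 5 mM UDPGA, 10% final DMSO. Incubation was 15–60 min at 37°C. Perchloric acid stopped the reaction and supernatants were analysed by HPLC. Controls lacked UDPGA. Rates were normalized to relative UGT expression level.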

[2] = molecular target: UDP-glucuronosyltransferase 1A10 (Homo sapiens, UniProt Q9HAW8, F93G); assay: Drug metabolism assessed as human UGT1A10 F93G mutant-mediated 13-epiestradiol-3-glucuronide formation at 200 uM after 15 to 60 mins by HPLC analysis in presence of UDPGA; summary of the method: as §1
Chain of UDP-glucuronosyltransferase 1A10 (Homo sapiens, UniProt Q9HAW8, F93G) (Q9HAW8 26-530 F93G limits assumed): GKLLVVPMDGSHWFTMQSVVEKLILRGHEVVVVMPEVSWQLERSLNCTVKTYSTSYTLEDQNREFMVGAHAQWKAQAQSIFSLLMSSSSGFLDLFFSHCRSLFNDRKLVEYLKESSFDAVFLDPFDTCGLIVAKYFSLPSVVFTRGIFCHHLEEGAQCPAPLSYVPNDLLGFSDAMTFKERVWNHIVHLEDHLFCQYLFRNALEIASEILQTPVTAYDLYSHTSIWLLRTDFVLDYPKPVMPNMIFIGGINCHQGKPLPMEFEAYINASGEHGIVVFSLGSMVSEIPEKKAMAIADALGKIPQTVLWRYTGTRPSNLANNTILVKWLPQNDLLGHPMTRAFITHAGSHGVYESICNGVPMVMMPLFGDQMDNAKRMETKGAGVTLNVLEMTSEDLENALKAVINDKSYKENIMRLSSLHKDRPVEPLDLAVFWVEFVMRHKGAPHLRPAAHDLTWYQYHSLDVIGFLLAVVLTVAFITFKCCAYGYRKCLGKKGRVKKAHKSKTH

[3] = molecular target: T2, UDP-glucuronosyltransferase 1A10 (Homo sapiens, UniProt Q9HAW8); assay: Drug metabolism assessed as recombinant human C-terminal His-tagged UGT1A10-mediated 16-epiestriol-3-glucuronide formation after 15 to 60 mins by Michaelis-Menten equation analysis in presence of UDPGA; settings: recombinant enzyme
T2 sequence (Q9HAW8 whole entry): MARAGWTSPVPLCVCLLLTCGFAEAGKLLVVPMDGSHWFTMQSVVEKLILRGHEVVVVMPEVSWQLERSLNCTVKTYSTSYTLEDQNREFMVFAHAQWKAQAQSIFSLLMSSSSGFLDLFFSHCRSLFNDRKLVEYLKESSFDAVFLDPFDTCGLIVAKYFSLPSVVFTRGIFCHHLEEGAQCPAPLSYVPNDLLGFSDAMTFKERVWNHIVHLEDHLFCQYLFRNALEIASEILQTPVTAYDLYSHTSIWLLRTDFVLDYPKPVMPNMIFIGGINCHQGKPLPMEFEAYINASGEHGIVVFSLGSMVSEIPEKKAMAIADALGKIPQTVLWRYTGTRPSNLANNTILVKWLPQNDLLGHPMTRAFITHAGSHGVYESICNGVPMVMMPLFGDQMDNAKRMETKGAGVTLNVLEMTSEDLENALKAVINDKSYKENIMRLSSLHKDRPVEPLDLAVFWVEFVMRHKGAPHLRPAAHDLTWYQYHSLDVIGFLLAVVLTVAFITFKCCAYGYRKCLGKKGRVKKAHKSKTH
Summary of the method: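 For kinetics, the aglycone ranged from 0.2 to 300 μM in DMSO (10% final) with 5 mM UDPGA, 10 mM MgCl₂ and 50 mM phosphate pH 7.4. Enzyme was UGT-enriched insect cell membranes. Incubation was 15–60 min at 37°C, in triplicate, keeping substrate consumption ≤10%. Products were measured by HPLC and fitted to Michaelis-Menten. Rates were normalized to expression level.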

[4] = molecular target: T3, UDP-glucuronosyltransferase 2B7 (Homo sapiens, UniProt P16662); assay: Drug metabolism assessed as recombinant human C-terminal His-tagged UGT2B7-mediated 16-epiestriol-16-glucuronide formation at 5 mg after 5 hrs by NMR spectroscopic analysis in presence of UDPGA
T3 sequence (P16662 whole entry): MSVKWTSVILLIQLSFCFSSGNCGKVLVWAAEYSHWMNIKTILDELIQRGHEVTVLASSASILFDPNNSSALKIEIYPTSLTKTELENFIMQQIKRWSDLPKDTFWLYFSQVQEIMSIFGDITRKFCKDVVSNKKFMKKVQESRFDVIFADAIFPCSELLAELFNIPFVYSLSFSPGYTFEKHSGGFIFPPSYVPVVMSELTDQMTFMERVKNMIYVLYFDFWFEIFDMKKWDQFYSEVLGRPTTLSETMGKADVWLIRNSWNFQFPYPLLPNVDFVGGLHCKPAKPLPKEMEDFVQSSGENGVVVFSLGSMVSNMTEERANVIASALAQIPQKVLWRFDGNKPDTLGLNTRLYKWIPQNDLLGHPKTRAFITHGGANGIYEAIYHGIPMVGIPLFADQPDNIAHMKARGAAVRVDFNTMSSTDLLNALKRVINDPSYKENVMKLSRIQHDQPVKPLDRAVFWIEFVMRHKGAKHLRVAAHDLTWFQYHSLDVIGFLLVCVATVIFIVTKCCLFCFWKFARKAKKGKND

[5] = Drug metabolism in human intestine microsomes assessed as 17-epiestriol-16-glucuronide formation after 15 to 60 mins by Michaelis-Menten equation analysis in presence of UDPGA
Summary of the method: (§2)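 Pooled human intestine microsomes (6 donors), 0.5 or 10 µg, with alamethicin at 5% of total protein. Incubated with 50 mM phosphate pH 7.4, 10 mM MgCl₂, 5 mM UDPGA and 10% DMSO for 15–60 min at 37°C. Each glucuronide regioisomer quantified by HPLC, in triplicate, with substrate consumption at or below 10%.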

Liver microsome = assay: Drug metabolism in human liver microsomes assessed as 17-epiestriol-17-glucuronide formation after 15 to 60 mins by Michaelis-Menten equation analysis in presence of UDPGA
Summary of the method: as §2, with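 “liver” for “intestine”, “(30” for “(6”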

[6] = molecular target: T3, UDP-glucuronosyltransferase 2B7; assay: Drug metabolism assessed as recombinant human C-terminal His-tagged UGT2B7-mediated 17-epiestriol-17-glucuronide formation at 4 mg after 5 hrs by NMR spectroscopic analysis in presence of UDPGA; settings: recombinant enzyme
Summary of the method: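 Preparative biosynthesis: 4 mg 17-epiestriol with fresh UGT2B7-enriched insect-cell homogenate (about 500 mg total protein) in 25 ml. Contained 50 mM phosphate pH 7.4, 10 mM MgCl₂, 50 mM UDPGA and 10% DMSO. Glucuronides fractionated by HPLC with 0.1% HCOOH eluent and 280 nm UV, then concentrated and lyophilized for NMR.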

With C[C@]12CC[C@@H]3c4ccc(O)cc4CC[C@H]3[C@@H]1CC[C@@H]2O [ESTRADIOL] the Drug metabolism [1] was “metabolite_detected”.
In the case of C[C@@]12CC[C@@H]3c4ccc(O)cc4CC[C@H]3[C@@H]1CC[C@@H]2O, the Drug metabolism [2] is reported as “metabolite_detected”.
For C[C@]12CC[C@@H]3c4ccc(O)cc4CC[C@H]3[C@@H]1C[C@H](O)[C@@H]2O [EPIESTRIOL], the Drug metabolism [3] was 3500 pmol/min/mg and the Drug metabolism [4] was “metabolite_detected”.
C[C@]12CC[C@@H]3c4ccc(O)cc4CC[C@H]3[C@@H]1C[C@@H](O)[C@H]2O showed a Km [5] of 820 µM, a Vmax [5] of 266 pmol/min/mg and a Km (Liver microsome) of 21 µM. The Vmax (Liver microsome) was 5425 pmol/min/mg and the Drug metabolism [6] was “metabolite_detected”.
